UBC13 polyUb – blocks human UBC13 polyubiquitin chain formation; P61088; TR-FRET; inhibition, % at 20 µM; hit rate 0.47% among 330,000; in the data active means inhibition above about 45%, passing the limit was not always enough
RAD54 inh – inhibitors of human RAD54 branch migration | hit rate 0.14% among 360,000 | inhibition, % at 10.4 µM | Q92698 | RAD54 Holliday junction branch migration, FAM/BHQ fluorescence;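 active means mean normalized replicate activity at least 40 and at least half of replicates scoring 40 or more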;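 further: 0% = median of neutral control wells and 100% = median of positive control wells; inhibitors cause a drop in the FAM fluorescence signal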
Neddylation inh – blocks human cullin neddylation | P61081+Q13564 | TR-FRET cullin neddylation, biochemical | calls only at 25 µM | hit rate 0.58% among 360,000 | AID 651699; in the data active means inhibition above about 36%
Apaf1 inhib – inhibitors of human Apaf-1 apoptosome; O14727; reconstituted apoptosome caspase-3 activity, DEVD-Rh110 fluorescence; inhibition, % at 20 µM; hit rate 0.71% among 330,000; AID 489030; active means inhibition of at least 40% at 20 µM;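 further: plate controls were DMSO wells for no effect and DEVD-CHO caspase inhibitor wells for full effect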
Target sequence (O14727 whole entry, looked up): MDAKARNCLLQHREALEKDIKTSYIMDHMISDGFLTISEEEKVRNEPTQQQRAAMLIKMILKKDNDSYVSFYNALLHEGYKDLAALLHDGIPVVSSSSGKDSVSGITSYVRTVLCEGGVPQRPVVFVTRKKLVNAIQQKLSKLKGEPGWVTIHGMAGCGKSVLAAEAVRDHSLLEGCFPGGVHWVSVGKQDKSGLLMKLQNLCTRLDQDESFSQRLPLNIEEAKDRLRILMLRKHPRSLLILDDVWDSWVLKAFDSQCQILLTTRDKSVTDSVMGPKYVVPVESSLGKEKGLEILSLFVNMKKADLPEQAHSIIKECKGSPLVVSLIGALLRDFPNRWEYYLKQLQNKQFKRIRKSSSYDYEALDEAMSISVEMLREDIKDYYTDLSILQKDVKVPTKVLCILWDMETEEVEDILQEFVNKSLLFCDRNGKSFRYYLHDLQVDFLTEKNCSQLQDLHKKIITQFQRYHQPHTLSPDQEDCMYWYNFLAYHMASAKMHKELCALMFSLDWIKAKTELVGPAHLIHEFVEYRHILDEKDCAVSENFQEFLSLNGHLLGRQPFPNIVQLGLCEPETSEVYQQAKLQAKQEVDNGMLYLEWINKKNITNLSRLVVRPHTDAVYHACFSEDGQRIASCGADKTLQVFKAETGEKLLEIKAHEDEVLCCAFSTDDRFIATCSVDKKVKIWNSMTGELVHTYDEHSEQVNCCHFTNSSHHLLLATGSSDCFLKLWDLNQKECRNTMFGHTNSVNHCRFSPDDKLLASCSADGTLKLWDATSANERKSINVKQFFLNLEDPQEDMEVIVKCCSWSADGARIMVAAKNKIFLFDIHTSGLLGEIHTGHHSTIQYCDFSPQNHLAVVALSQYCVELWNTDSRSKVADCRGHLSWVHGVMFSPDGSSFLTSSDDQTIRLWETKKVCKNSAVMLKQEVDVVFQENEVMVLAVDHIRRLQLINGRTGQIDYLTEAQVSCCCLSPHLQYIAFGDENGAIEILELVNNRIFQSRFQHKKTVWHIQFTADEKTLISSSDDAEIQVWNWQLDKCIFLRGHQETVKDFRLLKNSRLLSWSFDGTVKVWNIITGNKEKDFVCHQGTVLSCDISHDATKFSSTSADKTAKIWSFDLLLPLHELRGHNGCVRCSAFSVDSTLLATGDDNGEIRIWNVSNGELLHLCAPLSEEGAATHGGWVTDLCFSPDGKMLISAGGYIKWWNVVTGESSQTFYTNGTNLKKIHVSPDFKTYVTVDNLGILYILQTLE
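Assay system: Apoptosome proteins | Medium: pH 7.5 Hepes buffer with CHAPS, BSA, DTT | Also added: Cytochrome c and DEVD-Rh110 substrate | Times: 30 min plus 50 min, RT | Detection: Rhodamine 110 fluorescence at Ex 480/Em 540 nm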
RAD52 inh – inhibitors of human RAD52 DNA annealing | P43351 | recombinant RAD52 DNA annealing, FRET fluorescence | inhibition, % at 18.7 µM | hit rate 0.46% among 360,000 | AID 651710;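 active means every replicate showing at least 50% inhibition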
FID counter – counter-screen for HCV NS3 helicase inhibitors: DNA intercalator displacement. inhibition, % at 7.9 µM. DNA fluorescent intercalator displacement, fluorescence. hit rate 0.17% among 290,000; in the data active means inhibition above about 37%;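 further: 0% = vehicle and 100% = reference compound; higher means more ethidium bromide displaced from hairpin DNA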
Apaf-1 inh conf2 – confirmation of Apaf-1 inhibitors; inhibition, % at 20 µM; hit rate 25% among 1,800; shares compounds with Apaf1 inhib; reconstituted apoptosome, caspase-3 DEVD-Rh110 fluorescence; AID 504614;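 active means mean inhibition of at least 40% at 20 µM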;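 further: plate controls were DMSO wells for no effect and DEVD-CHO caspase inhibitor control wells for full effect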
Rh110 quench – Rh110 signal interference in Apaf-1 inhibitor counter-screen | 1,800 tested, under 10 active | shares compounds with Apaf1 inhib | activation (fluorescence interference), % at 20 µM | Rh110 fluorescence interference, quenched caspase reaction;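 active means signal rise of 40% or more at 20 µM, treated as a fluorescence artifact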
Apaf1 inh interf – counter-screen for Apaf-1 inhibitors: fluorescence interference, dose response; shares compounds with Apaf1 inhib; fluorescence interference counterscreen, Apaf-1 assay format; IC50, µM; 460 tested, under 10 active; AID 588538; call rule not given here
The depositor's hits bear a star; i = inactive; / = no result shown; + = active, no number. The list is not random: actives were taken first. Their share in the collection is about 1.6%.

SMILES	UBC13 polyUb	RAD54 inh	Neddylation inh	Apaf1 inhib	RAD52 inh	FID counter	Apaf-1 inh conf2	Rh110 quench	others
C[C@@H]1CN([C@@H](C)CO)C(=O)c2cc(NS(=O)(=O)c3cn(C)cn3)ccc2O[C@@H](C)CCCCO[C@@H]1CN(C)C(=O)CCCN(C)C	/	5.9	/	/	23.9	/	/	/
COc1cc(/C=C2/C(=O)N(c3ccc([N+](=O)[O-])cc3)N=C2N2CCOCC2)ccc1O	-126.0	-4.4	i	86.4*	-1.4	-1.1	39.4	3.2
O=C(CN1CCc2cc3c(cc2C1)OCCCO3)Nc1cccc([N+](=O)[O-])c1	1.2	/	i	43.3*	-7.8	25.4	24.7	-7.2
CCCCC1=CC2=C(c3ccco3)C(=O)C(C)(OC(=O)c3ccc(OC)cc3)C(=O)C2=CN1C1CC1 (stereo not drawn)	15.1	-5.3	i	40.1*	-30.5	/	13.8	1.9
CN(C)CCCNC(=O)C[C@H]1C=C[C@H](NC(=O)c2ccccc2F)[C@@H](CO)O1	/	-7.4	/	/	-7.6	/	/	/
CCN(CC)CCCNC1=C(Cl)C(=O)c2ccccc2C1=O	-334.0	32.0	i	50.4*	15.2	19.6	65.1*	4.1	Apaf1 inh interf=>100
CC/C(=N/Nc1cccc(C)c1)c1cnnc(SC)n1	-10.6	/	i	63.2*	/	-4.0	13.3	5.0
COC(=O)C1(Cc2ccccc2)NC(c2ccc(F)cc2)C2C(=O)N(C)C(=O)C21 (stereo not drawn)	2.1	-11.3	i	5.5	/	-14.4	/	/
CCO[C@@H]1OC(C(=O)N2CCN(Cc3ccc4c(c3)OCO4)CC2)=C[C@H](c2ccc(C(F)(F)F)cc2)[C@H]1CCCO	16.0	2.2	i	41.8*	-11.4	-22.4	20.2	15.9
O=C1/C(=C/Nc2ccc3c(c2)OCO3)CCc2ccccc21	-43.1	-3.3	i	45.0*	/	0.9	32.2	5.5
COc1ccc(S(=O)(=O)N2CCOCC2)cc1NC(=O)COc1ccc2c(C)cc(=O)oc2c1	10.7	9.2	i	10.6	-6.0	/	/	/
O=C1Nc2ccccc2Nc2ccc([N+](=O)[O-])cc21	-66.5	-13.6	i	43.0*	-2.8	3.5	32.8	1.5
CCC1CCCCN1CCCNC(=O)c1ccc2c(=O)n(CCOC)c(=O)[nH]c2c1 (stereo not drawn)	9.4	-0.9	i	5.4	-11.4	-4.9	/	/
CO[C@H]1CN(C)C(=O)c2cc(NC(=O)NC(C)C)ccc2OC[C@@H](C)N(CC2CC2)C[C@@H]1C	/	-5.3	/	/	-6.8	/	/	/
O=C(NCCCN1CCc2ccccc2C1)C1CCN(c2nnc(-n3cccc3)s2)CC1	31.7	2.9	i	51.3*	-14.9	2.8	24.5	9.3
CC1(C)Cc2c(C#N)c(N)n(-c3ccccc3)c(=S)c2CO1	0.3	-19.9	i	-1.0	-17.8	0.2	/	/
Clc1ccc(OCCSc2nnnn2C2CCCCC2)cc1	0.2	/	i	65.2*	/	-4.5	12.0	0.8
O=C(Nc1ccccc1F)N[C@H]1CC[C@H](CCNS(=O)(=O)c2ccc(F)cc2)O[C@H]1CO	/	-6.6	/	/	20.0	/	/	/
CC(C)(C)c1ccc(C(=O)NNc2cc(N3CCCCC3)nc(N3CCCCC3)n2)cc1	-15.9	1.1	i	73.4*	/	-4.8	43.5*	0.2	Apaf1 inh interf=>100
Cc1cc(=O)oc2cc(OCC(=O)NC3(C#N)CCCCC3)ccc12	/	0.4	/	/	-20.3	/	/	/
CCC(C)Sc1ccc(-c2nc3ccc(C)cn3c2NC2CCCCC2)cc1 (stereo not drawn)	29.1	0.8	/	40.9*	/	/	7.6	6.9
O=C(CN1CCOCC1)NNc1c2ccccc2nc2ccccc12	-40.0	/	i	-6.3	14.5	13.8	/	/
CNC[C@@H]1Oc2ccc(NC(=O)Nc3ccc(OC)cc3)cc2C(=O)N([C@H](C)CO)C[C@H]1C	/	5.1	/	/	-7.0	/	/	/
Cc1c(C(=O)NCCSCc2ccco2)cccc1[N+](=O)[O-]	1.0	-4.4	i	0.4	/	-0.5	/	/
Cc1c(C(=O)N(CCc2ccccc2)Cc2ccccc2)cccc1[N+](=O)[O-]	12.2	9.4	i	41.3*	-8.2	-30.2	37.0	7.2
SMILES	UBC13 polyUb	RAD54 inh	Neddylation inh	Apaf1 inhib	RAD52 inh	FID counter	Apaf-1 inh conf2	Rh110 quench	others
CN(CCO)c1nc(N)c2c(N)nc3c(c2c1C#N)CC(=O)N3Cc1cccs1	-13.9	-1.3	/	77.1*	-1.4	3.4	15.0	4.1
C[C@@H]1CCCCO[C@@H](CN(C)C(=O)Nc2ccc(F)cc2)[C@H](C)CN([C@@H](C)CO)C(=O)c2cc(NC(=O)Cc3ccccc3)ccc2O1	/	2.4	/	/	-26.2	/	/	/
COc1ccc2c3c(n(C)c2c1)[C@@H](CO)N(Cc1ccccc1OC)CC31CCN(C)CC1	/	/	/	/	-20.5	/	/	/
COCC(=O)N1CC2(C1)[C@H](c1ccc(C3=CCCC3)cc1)[C@@H](CO)N2C(=O)COC	/	/	/	/	-31.2	/	/	/
C[C@@H](NC(=O)C[C@@H]1C=C[C@H](NC(=O)Nc2ccc3c(c2)OCO3)[C@H](CO)O1)c1ccccc1	/	8.7	/	/	9.2	/	/	/
C[C@@H]1CN([C@H](C)CO)C(=O)c2cc(NC(=O)Cc3ccccc3)ccc2O[C@H]1CN(C)C(=O)NC1CCCCC1	/	-2.5	/	/	8.6	/	/	/
Cc1cc(/C=N/n2cnnc2)c(C)n1-c1ccc(OCc2ccc(Cl)cc2Cl)cc1	5.2	/	i	45.6*	/	-10.2	27.8	6.4
CC(=O)OCCCNc1cc(SCc2ccco2)c2nonc2c1[N+](=O)[O-]	-32.5	/	i	73.8*	/	-6.7	0.2	-1.8
C[C@H]1CN([C@@H](C)CO)C(=O)Cc2cc(NC(=O)CCC(F)(F)F)ccc2O[C@H]1CN(C)Cc1ccc(-c2ccccc2)cc1	9.4	1.7	i	40.8*	-89.1	/	22.6	-6.4
